Data reported in paper PMC3115469 (Molecular microbiology, 2011).
Several values for one entry are separate records, joined by “and”; a condition that tells them apart may be missing. Identical values can stand only once. Square brackets hold non-standard residues; d marks the D form. Peptide text beside a SMILES is read from it. Orn(N5-OH,N5-Ac) = CC(=O)N(O)CCC[C@H](N)C(=O)O

What was measured:
FhuD-6H (Lmo1959) = FhuD-6H (Lmo1959) (Listeria monocytogenes, UniProt Q8Y5U6); test: Intrinsic Trp fluorescence quenching, ligand binding to purified 6H-FhuD
HupD-6H (Lmo2431) = HupD-6H (Lmo2431) (Listeria monocytogenes, UniProt Q8Y4K7); test: Intrinsic Trp fluorescence quenching, ligand binding to purified 6H-HupD
L. monocytogenes EGD-e [1] = test: [59Fe]-Hn binding to whole cells, EGD-e; parameters: species or system Listeria monocytogenes; conditions: strain EGD-e; for Kd: read-out: Binding Kd, MOPS-L, on ice
L. monocytogenes EGD-e [2] = test: [59Fe]-Hn uptake by cells, EGD-e; assay type: cell-based, Listeria monocytogenes; conditions: for Km: read-out: Transport Km; for Km / Transport Vmax: 37°C
[3] = tested on: L. monocytogenes EGD-e Δhup (ΔhupDGC); test: [59Fe]-Hn uptake by cells, Δhup; assay type: cell-based, Listeria monocytogenes
L. monocytogenes EGD-e [4] = test: Growth assay in BHI with 2,2'-bipyridyl; assay type: cell-based, Listeria monocytogenes
L. monocytogenes EGD-e [5] = conditions: aqueous buffers; ref Jin et al., 2005; cited from earlier work
Lmo2185 (Hbp2) = molecular target: T1, Lmo2185 (Hbp2) (Listeria monocytogenes serovar 1/2a, UniProt Q7AP54); test: Equilibrium [59Fe]-Hn filter binding to purified Lmo2185
T1 sequence (Q7AP54 29-569): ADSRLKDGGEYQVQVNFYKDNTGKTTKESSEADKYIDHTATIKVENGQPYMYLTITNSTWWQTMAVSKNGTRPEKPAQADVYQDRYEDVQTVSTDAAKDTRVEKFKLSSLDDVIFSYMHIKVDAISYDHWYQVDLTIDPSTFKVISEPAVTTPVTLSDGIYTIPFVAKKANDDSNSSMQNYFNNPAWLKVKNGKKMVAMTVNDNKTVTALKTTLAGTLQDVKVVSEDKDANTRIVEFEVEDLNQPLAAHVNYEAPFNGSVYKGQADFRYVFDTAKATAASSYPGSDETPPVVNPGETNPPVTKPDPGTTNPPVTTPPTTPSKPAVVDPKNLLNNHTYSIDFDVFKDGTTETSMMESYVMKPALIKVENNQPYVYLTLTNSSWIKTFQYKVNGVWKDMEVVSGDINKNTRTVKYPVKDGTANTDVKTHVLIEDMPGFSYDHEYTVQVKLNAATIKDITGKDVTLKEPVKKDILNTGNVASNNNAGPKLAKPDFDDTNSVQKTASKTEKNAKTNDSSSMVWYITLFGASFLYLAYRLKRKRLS
In short: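 His-tagged Hbp2 expressed in E. coli BL21 (1 mM IPTG), purified on Co-NTA and Sephacryl S-100, stripped of Hn by boiling in 0.5% SDS and acetone precipitation, then renatured in TBS pH 8.0. Protein at 30.6 pmol/mL, refolded 1 h at RT, mixed with [59Fe]-Hn (DMSO) for 30 min on ice. Filtered on cellulose acetate and gamma-counted. Triplicates, protein-free background subtracted, KD from bound-vs-total fit.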

[6] = tested on: L. monocytogenes EGD-e Δhup (ΔhupDGC); test: [59Fe]-Hn binding to whole cells, Δhup; parameters: species or system Listeria monocytogenes
[7] = tested on: L. monocytogenes EGD-e ΔsrtA; test: [59Fe]-Hn binding to whole cells, ΔsrtA; parameters: species or system Listeria monocytogenes; conditions: strain ΔsrtA
In short: (§1)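 Bacteria were grown overnight in BHI at 37°C, then passaged twice (1%) in iron-deficient MOPS-L to OD600 0.6–0.8. Cells were exposed on ice for 1 min to [59Fe]-Hn (DMSO stock diluted in ice-cold MOPS-L). They were filtered (0.45 µm), washed with 50 mM Tris-HCl pH 9.0 plus 0.05% Tween-20, and gamma-counted. Filter-only counts were subtracted. Triplicates were fitted to a one-site-plus-background model for KD and capacity (pmol/10^9 cells).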

[8] = tested on: L. monocytogenes EGD-e ΔsrtB; test: [59Fe]-Hn binding to whole cells, ΔsrtB; parameters: species or system Listeria monocytogenes
[9] = tested on: L. monocytogenes EGD-e ΔsrtAB; test: [59Fe]-Hn binding to whole cells, ΔsrtAB; parameters: species or system Listeria monocytogenes; conditions: strain ΔsrtAB
In short: as §1

[10] = tested on: L. monocytogenes EGD-e Δlmo2185 (Δhbp2); test: [59Fe]-Hn binding to whole cells, Δlmo2185; parameters: species or system Listeria monocytogenes
[11] = tested on: L. monocytogenes EGD-e ΔsrtA; test: [59Fe]-Hn uptake by cells, ΔsrtA; assay type: cell-based, Listeria monocytogenes; conditions: strain ΔsrtA
In short: (§2)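 Cultures from overnight BHI (37°C) were passaged 1% into MOPS-L to stationary phase, then again to OD600 0.8–1. Cells were added to 37°C MOPS containing varying [59Fe]-Hn, filtered at 5 s and 1 min, washed with ice-cold 50 mM Tris, 0.05% Tween-20, pH 9, and gamma-counted. The 5 s counts were subtracted from 1 min counts to give rate. Triplicates were fitted to enzyme kinetics for KM and Vmax.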

[12] = tested on: L. monocytogenes EGD-e ΔsrtB; test: [59Fe]-Hn uptake by cells, ΔsrtB; assay type: cell-based, Listeria monocytogenes; conditions: strain ΔsrtB
In short: as §2

[13] = tested on: L. monocytogenes EGD-e ΔsrtAB; test: [59Fe]-Hn uptake by cells, ΔsrtAB; assay type: cell-based, Listeria monocytogenes; conditions: strain ΔsrtAB
In short: as §2

L. monocytogenes EGD-e [14] = test: Iron nutrition tests on BHI agar with bipyridyl, EGD-e; assay type: cell-based, Listeria monocytogenes; conditions: 50 uM Fc, EGD-e and all mutant strains
[15] = molecular target: listerial CM Fc transporter FhuDBGC; conditions: ref Jin et al., 2005, cited from earlier work
E. coli FhuA = conditions: ref Newton et al., 2010; cited from earlier work

Work on `C=CC1=C(C)c2cc3[nH]c(cc4nc(cc5[nH]c(cc1n2)c(C)c5CCC(=O)O)C(CCC(=O)O)=C4C)c(C)c3C=C` [PPIX, protoporphyrin IX] yielded a Kd (FhuD-6H (Lmo1959); Binding Kd FhuD-6H, intrinsic fluorescence quenching, 3–5 trials, Kd ± SD) of 276 ± 32 nM, a Kd (FhuD-6H (Lmo1959); KD for 6H-FhuD, fluorescence spectroscopy) of 300 nM and a Kd (HupD-6H (Lmo2431)) of 1150 nM. The “fold lower affinity for LmoHupD than Hn” value (HupD-6H (Lmo2431); relative to Hn) was 40 fold.

In the case of `C=CC1=C(C)c2cc3[nH]c(cc4nc(cc5[nH]c(cc1n2)c(C)c5C=C)C(C)=C4CCC(=O)O)c(CCC(=O)O)c3C.[Fe+3]` [Hn, haemin], the “fold higher affinity of 6H-HupD than the most avid LmoFhuD binding interaction” value (HupD-6H (Lmo2431); relative to FhuD-FxB) is reported as 5 fold, the Kd (L. monocytogenes EGD-e [1]) is reported as ~1 nM and the Km (L. monocytogenes EGD-e [2]; strain EGD-e) is reported as 1 nM and ~1 nM. For the same molecule, the “Transport Vmax” value (L. monocytogenes EGD-e [2]; strain EGD-e) was 23 pMol/10^9cells/min, the “Transport Vmax” value ([3]; strain Δhup) was 7 pMol/10^9cells/min and the “fold lower uptake rate than wild type” value ([3]; ΔhupDBGC strain vs EGD-e) was 3 fold. The “effect on growth in BHI containing 1 mM BP” value (L. monocytogenes EGD-e [4]; 0.2 mM Hn added (printed), EGD-e) was “returned to its original growth rate” and the “concentration that stimulated growth in previous study” value (L. monocytogenes EGD-e [5]) was 200 µM.

In the case of `c1ccc(-c2ccccn2)nc1` [BP, 2, 2’-bipyridyl], the “effect on growth in BHI” value (L. monocytogenes EGD-e [4]; 1 mM BP, wild type and mutant derivatives) is reported as “inhibited growth”.

For `C=CC1=C(C)c2cc3[n-]c(cc4nc(cc5[n-]c(cc1n2)c(C)c5CCC(=O)O)C(CCC(=O)O)=C4C)c(C)c3C=C.[59Fe+3]` [[^59Fe]-Hn], the Kd (Lmo2185 (Hbp2)) was 12 nM, the Kd (L. monocytogenes EGD-e [1]) was 2 nM and 2.4 nM and the “Binding Cap.” value (L. monocytogenes EGD-e [1]) was 130 pMol/10^9cells and 129.5 ± 5.6 pMol/10^9cells. For the same molecule, the Kd ([6]; read-out: Binding Kd, strain Δhup) was 2.5 ± 0.45 nM, the “Binding Cap.” value ([6]; strain Δhup) was 105 pMol/10^9cells and 105 ± 4.2 pMol/10^9cells and the “decrease of binding capacity” value ([6]; Δhup vs EGD-e) was ~ 20% and 20%. For the same molecule, the Kd ([7]; read-out: Binding Kd) was 2.3 ± 0.16 nM, the “Binding Cap.” value [7] was 130 pMol/10^9cells and 129 ± 1.9 pMol/10^9cells and the Kd ([8]; read-out: Binding Kd, strain ΔsrtB) was 9.9 ± 1.3 nM. For the same molecule, the “Binding Cap.” value ([8]; strain ΔsrtB) was 19 pMol/10^9cells and 18.7 ± 0.9 pMol/10^9cells, the “decrease of binding capacity” value ([8]; ΔsrtB vs EGD-e, nanomolar range) was 80% and the Kd ([9]; read-out: Binding Kd) was 5.1 ± 3 nM. For the same molecule, the “Binding Cap.” value [9] was 9 pMol/10^9cells and 9 ± 1.5 pMol/10^9cells, the Kd ([10]; read-out: Binding Kd, strain Δlmo2185 (Δhbp2)) was 11.4 ± 2.6 nM and the “Binding Cap.” value ([10]; strain Δlmo2185 (Δhbp2)) was 30.1 ± 2.9 pMol/10^9cells. For the same molecule, the “decrease of binding capacity” value ([10]; Δhbp2 vs EGD-e, nanomolar range) was 80%, the Km (L. monocytogenes EGD-e [2]; strain EGD-e) was 1.2 ± 0.2 nM and the “Hup-dependent transport rate Vmax” value (L. monocytogenes EGD-e [2]; residual accumulation in Δhup subtracted from wild-type, estimate) was 14 pMol/10^9 cells/min. For the same molecule, the “Vmax of uptake (text, unit without /min)” value (L. monocytogenes EGD-e [2]; strain EGD-e) was 23 pMol/10^9 cells, the “Transport Vmax” value (L. monocytogenes EGD-e [2]; strain EGD-e) was 22.2 ± 0.9 pMol/10^9cells/min and the Km ([3]; read-out: Transport Km, strain Δhup) was 1.1 ± 0.2 nM. For the same molecule, the “Transport Vmax” value ([3]; strain Δhup) was 7.5 pMol/10^9cells/min and 7.5 ± 0.3 pMol/10^9cells/min, the “Vmax as percent of the wild type rate” value ([3]; ΔhupDGC vs EGD-e) was 27% and the Km ([11]; read-out: Transport Km) was 1.4 ± 0.2 nM. For the same molecule, the “Transport Vmax” value [11] was 23.1 ± 0.6 pMol/10^9cells/min, the Km ([12]; read-out: Transport Km) was 7.1 ± 7.5 nM and the “Transport Vmax” value [12] was 3.5 ± 1.6 pMol/10^9cells/min. For the same molecule, the Km ([13]; read-out: Transport Km) was 15.1 ± 6.4 nM and the “Transport Vmax” value [13] was 5.6 ±1.3 pMol/10^9cells/min.

In the case of `CC(=O)N(O)CCC[C@@H]1NC(=O)CNC(=O)CNC(=O)CNC(=O)[C@H](CCCN(O)C(C)=O)NC(=O)[C@H](CCCN(O)C(C)=O)NC1=O.[Fe+3]` [Fc, ferrichrome] (cyclo(GGG[Orn(N5-OH,N5-Ac)][Orn(N5-OH,N5-Ac)][Orn(N5-OH,N5-Ac)])), the “utilization as iron source in nutrition test” value (L. monocytogenes EGD-e [14]) is listed as “normally utilized”, the Kd ([15]; read-out: KD, listerial Fc acquisition, KD ≈ KM) is listed as ~1 nM and the Km ([15]; read-out: KM, listerial Fc transport, KD ≈ KM) is listed as ~1 nM. For the same molecule, the “Vmax of Fc transport, FhuDBGC” value [15] was 22 pMol/10^9 cells/min and the “Vmax of Fc transport, E. coli FhuA” value (E. coli FhuA) was 45 pMol/10^9 cells/min.
